≈ marks a conversion by molar mass, not a printed value.
What was measured:
Type in all cases: functional
Enterococcus faecalis [1] = assay: Antibacterial activity against Enterococcus faecalis 10-7 after 18 to 24 hrs by NCCLS method
How it was run: (§1)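 Standard NCCLS (M100-S11) MIC testing against Gram-positive and Gram-negative strains. Plates were incubated at 35 °C for 18–24 h. The MIC was read as the lowest concentration giving complete inhibition of visible bacterial growth.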

[2] = test system: Staphylococcus epidermidis; assay: Antibacterial activity against methicillin-sensitive Staphylococcus epidermidis 10-15 after 18 to 24 hrs by NCCLS method
How it was run: (§2)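 Incubated at 35 °C for 18–24 h under NCCLS (M100-S11) standards. MIC was read as the lowest concentration giving complete inhibition of visible bacterial growth.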

Escherichia coli [3] = assay: Antibacterial activity against Escherichia coli 10-2 after 18 to 24 hrs by NCCLS method; how it was run: as §1
Pseudomonas aeruginosa [4] = assay: Antibacterial activity against Pseudomonas aeruginosa 10-5 after 18 to 24 hrs by NCCLS method; how it was run: as §1
Enterococcus faecalis [5] = assay: Antibacterial activity against Enterococcus faecalis 10-5 after 18 to 24 hrs by NCCLS method; how it was run: as §1
Enterococcus faecium [6] = assay: Antibacterial activity against Enterococcus faecium 10-9 after 18 to 24 hrs by NCCLS method; how it was run: as §1
Pseudomonas aeruginosa [7] = assay: Antibacterial activity against Pseudomonas aeruginosa 10-15 after 18 to 24 hrs by NCCLS method; how it was run: as §1
Staphylococcus aureus [8] = assay: Antibacterial activity against methicillin-resistant Staphylococcus aureus 10-13 after 18 to 24 hrs by NCCLS method; how it was run: as §2
Pseudomonas aeruginosa [9] = assay: Antibacterial activity against Pseudomonas aeruginosa 10-9 after 18 to 24 hrs by NCCLS method; how it was run: as §1
Pseudomonas aeruginosa [10] = assay: Antibacterial activity against Pseudomonas aeruginosa 10-12 after 18 to 24 hrs by NCCLS method; how it was run: as §1
Staphylococcus aureus [11] = assay: Antibacterial activity against methicillin-sensitive Staphylococcus aureus 10-13 after 18 to 24 hrs by NCCLS method; how it was run: as §1
Klebsiella pneumoniae [12] = assay: Antibacterial activity against extended spectrum beta-lactamases producing Klebsiella pneumoniae 10-3 after 18 to 24 hrs by NCCLS method; how it was run: as §1
Klebsiella pneumoniae [13] = assay: Antibacterial activity against Klebsiella pneumoniae 10-4 after 18 to 24 hrs by NCCLS method; how it was run: as §1
Staphylococcus aureus [14] = assay: Antibacterial activity against methicillin-sensitive Staphylococcus aureus 10-11 after 18 to 24 hrs by NCCLS method; how it was run: as §1
Klebsiella pneumoniae [15] = assay: Antibacterial activity against extended spectrum beta-lactamases producing Klebsiella pneumoniae 10-1 after 18 to 24 hrs by NCCLS method; how it was run: as §1
Escherichia coli [16] = assay: Antibacterial activity against extended spectrum beta-lactamases producing Escherichia coli 10-3 after 18 to 24 hrs by NCCLS method; how it was run: as §1
[17] = test system: Staphylococcus epidermidis; assay: Antibacterial activity against methicillin-resistant Staphylococcus epidermidis 10-10 after 18 to 24 hrs by NCCLS method; how it was run: as §2
Pseudomonas aeruginosa [18] = assay: Antibacterial activity against Pseudomonas aeruginosa 10-20 after 18 to 24 hrs by NCCLS method; how it was run: as §1
Pseudomonas aeruginosa [19] = assay: Antibacterial activity against Pseudomonas aeruginosa 10-18 after 18 to 24 hrs by NCCLS method; how it was run: as §1
Staphylococcus aureus [20] = assay: Antibacterial activity against methicillin-resistant Staphylococcus aureus 10-11 after 18 to 24 hrs by NCCLS method; how it was run: as §2
Streptococcus pneumoniae [21] = assay: Antibacterial activity against Streptococcus pneumoniae 10-6 after 18 to 24 hrs by NCCLS method; how it was run: as §1
[22] = test system: Staphylococcus epidermidis; assay: Antibacterial activity against methicillin-sensitive Staphylococcus epidermidis 10-11 after 18 to 24 hrs by NCCLS method; how it was run: as §1
Staphylococcus aureus [23] = assay: Antibacterial activity against methicillin-sensitive Staphylococcus aureus 10-14 after 18 to 24 hrs by NCCLS method; how it was run: as §1
Escherichia coli [24] = assay: Antibacterial activity against Escherichia coli ATCC 25922 after 18 to 24 hrs by NCCLS method; how it was run: as §1
Streptococcus pneumoniae [25] = assay: Antibacterial activity against Streptococcus pneumoniae 10-1 after 18 to 24 hrs by NCCLS method; how it was run: as §1
Enterococcus faecium [26] = assay: Antibacterial activity against Enterococcus faecium 10-6 after 18 to 24 hrs by NCCLS method; how it was run: as §1
Escherichia coli [27] = assay: Antibacterial activity against extended spectrum beta-lactamases producing Escherichia coli 10-2 after 18 to 24 hrs by NCCLS method; how it was run: as §1
Escherichia coli [28] = assay: Antibacterial activity against extended spectrum beta-lactamases producing Escherichia coli 10-4 after 18 to 24 hrs by NCCLS method; how it was run: as §1
Staphylococcus aureus [29] = assay: Antibacterial activity against Staphylococcus aureus ATCC 2592 after 18 to 24 hrs by NCCLS method; how it was run: as §1
Escherichia coli [30] = assay: Antibacterial activity against Escherichia coli 10-1 after 18 to 24 hrs by NCCLS method; how it was run: as §1
Klebsiella pneumoniae [31] = assay: Antibacterial activity against Klebsiella pneumoniae 10-3 after 18 to 24 hrs by NCCLS method; how it was run: as §1
Staphylococcus aureus [32] = assay: Antibacterial activity against methicillin-resistant Staphylococcus aureus 10-15 after 18 to 24 hrs by NCCLS method; how it was run: as §2
Klebsiella pneumoniae [33] = assay: Antibacterial activity against extended spectrum beta-lactamases producing Klebsiella pneumoniae 10-2 after 18 to 24 hrs by NCCLS method; how it was run: as §1
Klebsiella pneumoniae [34] = assay: Antibacterial activity against Klebsiella pneumoniae 10-2 after 18 to 24 hrs by NCCLS method; how it was run: as §1
[35] = test system: Staphylococcus epidermidis; assay: Antibacterial activity against methicillin-resistant Staphylococcus epidermidis 10-13 after 18 to 24 hrs by NCCLS method; how it was run: as §2
Escherichia coli [36] = assay: Antibacterial activity against Escherichia coli 10-3 after 18 to 24 hrs by NCCLS method; how it was run: as §1
Enterococcus faecalis [37] = assay: Antibacterial activity against Enterococcus faecalis 10-6 after 18 to 24 hrs by NCCLS method; how it was run: as §1
[38] = test system: Mycobacterium tuberculosis; assay: Antimycobacterial activity against Mycobacterium tuberculosis H37Rv ATCC 27294 by microplate alamar blue assay
How it was run: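 Microplate Alamar Blue fluorescence assay on strain H37Rv ATCC 27294. MIC was the lowest concentration cutting fluorescence by ≥90% against the mean of replicate bacterium-only controls.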

**Q.** With `COc1cc(CN2CCN(c3cc4c(cc3F)c(=O)c(C(=O)O)cn4C3CC3)CC2)cc(OC)c1` as the compound, how does the MIC (Enterococcus faecalis [1]) read?
**A.** > 128 µg/mL

**Q.** What about the MIC [2] of the same compound?
**A.** 128 µg/mL (≈ 266 µM)

**Q.** What about the MIC (Escherichia coli [3]) of the same compound?
**A.** > 128 µg/mL

**Q.** And the MIC (Pseudomonas aeruginosa [4])?
**A.** 64 µg/mL (≈ 133 µM)

**Q.** What about the MIC (Enterococcus faecalis [5]) of the same compound?
**A.** 128 µg/mL (≈ 266 µM)

**Q.** What about the MIC (Enterococcus faecium [6]) of the same compound?
**A.** > 128 µg/mL

**Q.** What about the MIC (Pseudomonas aeruginosa [7]) of the same compound?
**A.** 64 µg/mL (≈ 133 µM)

**Q.** What about the MIC (Staphylococcus aureus [8]) of the same compound?
**A.** > 128 µg/mL

**Q.** And the MIC (Pseudomonas aeruginosa [9])?
**A.** 128 µg/mL (≈ 266 µM)

**Q.** And the MIC (Pseudomonas aeruginosa [10])?
**A.** 64 µg/mL (≈ 133 µM)

**Q.** And the MIC (Staphylococcus aureus [11])?
**A.** 0.5 µg/mL (≈ 1.04 µM)

**Q.** What about the MIC (Klebsiella pneumoniae [12]) of the same compound?
**A.** > 128 µg/mL

**Q.** And the MIC (Klebsiella pneumoniae [13])?
**A.** > 128 µg/mL

**Q.** And the MIC (Staphylococcus aureus [14])?
**A.** 1 µg/mL (≈ 2.08 µM)

**Q.** What about the MIC (Klebsiella pneumoniae [15]) of the same compound?
**A.** > 128 µg/mL

**Q.** And the MIC (Escherichia coli [16])?
**A.** > 128 µg/mL

**Q.** What about the MIC [17] of the same compound?
**A.** > 128 µg/mL

**Q.** What about the MIC (Pseudomonas aeruginosa [18]) of the same compound?
**A.** 64 µg/mL (≈ 133 µM)

**Q.** What about the MIC (Pseudomonas aeruginosa [19]) of the same compound?
**A.** 128 µg/mL (≈ 266 µM)

**Q.** And the MIC (Staphylococcus aureus [20])?
**A.** 128 µg/mL (≈ 266 µM)

**Q.** What about the MIC (Streptococcus pneumoniae [21]) of the same compound?
**A.** > 128 µg/mL

**Q.** What about the MIC [22] of the same compound?
**A.** 4 µg/mL (≈ 8.31 µM)

**Q.** And the MIC (Staphylococcus aureus [23])?
**A.** 1 µg/mL (≈ 2.08 µM)

**Q.** What about the MIC (Escherichia coli [24]) of the same compound?
**A.** 1 µg/mL (≈ 2.08 µM)

**Q.** And the MIC (Streptococcus pneumoniae [25])?
**A.** 8 µg/mL (≈ 16.6 µM)

**Q.** And the MIC (Enterococcus faecium [26])?
**A.** 16 µg/mL (≈ 33.2 µM)

**Q.** What about the MIC (Escherichia coli [27]) of the same compound?
**A.** > 128 µg/mL

**Q.** And the MIC (Escherichia coli [28])?
**A.** > 128 µg/mL

**Q.** And the MIC (Staphylococcus aureus [29])?
**A.** 1 µg/mL (≈ 2.08 µM)

**Q.** And the MIC (Escherichia coli [30])?
**A.** > 128 µg/mL

**Q.** What about the MIC (Klebsiella pneumoniae [31]) of the same compound?
**A.** 64 µg/mL (≈ 133 µM)

**Q.** What about the MIC (Staphylococcus aureus [32]) of the same compound?
**A.** 64 µg/mL (≈ 133 µM)

**Q.** What about the MIC (Klebsiella pneumoniae [33]) of the same compound?
**A.** > 128 µg/mL

**Q.** And the MIC (Klebsiella pneumoniae [34])?
**A.** > 128 µg/mL

**Q.** What about the MIC [35] of the same compound?
**A.** 128 µg/mL (≈ 266 µM)

**Q.** And the MIC (Escherichia coli [36])?
**A.** > 128 µg/mL

**Q.** What about the MIC (Enterococcus faecalis [37]) of the same compound?
**A.** > 128 µg/mL

**Q.** What about the MIC [38] of the same compound?
**A.** 2 µg/mL (≈ 4.15 µM)
